Assay results as given in paper PMC3928098 (Leukemia, 2013).

Experiments:
p35-CDK5 (K5/p35) = conditions: read-out: IC50 K5/p35; in vitro cell-free kinase assay; cited from earlier work
[1] = system: p53 DNA binding activity in MM.1S cells; test: sequence specific p53 DNA binding assay; assay type: cell-based, human; conditions: 50nM, 4h
Method in brief: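 MM.1S cells were cultured with medium or 50 nM test compound for 1, 4 and 8 h, and nuclear proteins were then isolated. Extracts were incubated overnight in wells coated with dsDNA carrying the p53 response element. Bound p53 was detected with an anti-p53 primary antibody and an HRP-linked secondary, read colorimetrically at 450 nm, in triplicate.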

cyclin H-CDK7 (K7/H) [2] = conditions: read-out: IC50 K7/H; in vitro cell-free kinase assay; cited from earlier work
[3] = system: p-RNAPII S2/S5 in MM cell lines; test: western blot of phosphorylated RNAPII S2/S5; assay type: cell-based, human; conditions: 0-8h, 25-100nM, all tested MM cell lines, immunoblot
Method in brief: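 MM cell lines were exposed to test compound (0–100 nM) for 1, 4 and 8 h. Whole-cell lysates were run on SDS-PAGE and transferred to nitrocellulose. Blots were probed with phosphospecific antibodies to RNAPII S2/S5 and re-probed for actin, tubulin or GAPDH as loading controls.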

cyclin D3-CDK6 (K6/D3) [4] = test: in vitro cell-free kinase assay, cyclin D3-CDK6; assay type: biochemical; conditions: in vitro kinase assays, compared with CDK 1, 2, 3, 4, 5 and 9
cyclin B1-CDK1 (K1/B1) = conditions: read-out: IC50 K1/B1; in vitro cell-free kinase assay; cited from earlier work
TAK1 = conditions: read-out: IC50 TAK1; in vitro cell-free kinase assay; cited from earlier work
MEK1 = conditions: read-out: IC50 MEK1; in vitro cell-free kinase assay; cited from earlier work
AMPK = conditions: read-out: IC50 AMPK; in vitro cell-free kinase assay; cited from earlier work
cyclin E-CDK2 (K2/E) = conditions: read-out: IC50 K2/E; in vitro cell-free kinase assay; cited from earlier work
GSK-3β = conditions: read-out: IC50 GSK-3β; in vitro cell-free kinase assay; cited from earlier work
cyclin D3-CDK6 (K6/D3) [5] = conditions: read-out: IC50 K6/D3; in vitro cell-free kinase assay; cited from earlier work
[6] = system: U266, OPM1, and RPMI MM cell lines; test: RNA synthesis assay in p53-mutated MM cell lines; assay type: cell-based, human; conditions: 0-100nM, 24h
Method in brief: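 p53-mutant U266, OPM1 and RPMI cells (2–3 × 10³/well) were treated at 37°C with test compound (0–100 nM) for 2 and 24 h. [5′-³H]uridine was then added, and cells were harvested and counted by scintillation. Values are means ±SD of triplicate cultures.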

[7] = MM xenograft murine model, body weight and toxicity; assay type: in vivo, CB-17 SCID mice
Method in brief: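 MM.1S s.c. xenografts in irradiated SCID mice; test compound at 30 or 40 mg/kg, or D5W pH5.2 vehicle, given IV by tail vein daily for 5 days once tumours reached ~100 mg. Body weight and tumour size were recorded every alternate day. Mice were euthanised by CO2 if tumour exceeded 2 cm or ulcerated.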

MM.1S cells [8] = test: DNA synthesis assay, [3H-TdR] uptake; assay type: cell-based, human; conditions: BMSCs-stimulated MM.1S cells
Method in brief: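 MM.1S cells (2–3 × 10³/well) were plated alone or with patient-derived BMSCs and exposed to varying test compound concentrations for 8 and 24 h at 37°C. [³H-TdR] ([…]) was pulsed in the last 8 h. Cells were harvested and counted by scintillation. Values are means ±SD of triplicate cultures.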

healthy donor PBMCs = test: cytotoxicity in healthy donor PBMCs; assay type: cell-based, human; conditions: compared with tumor cells from MM patients, 50nM
Method in brief: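 PBMCs were obtained from healthy volunteer blood by Ficoll-Hipaque gradient separation before exposure to test compound.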

cyclin E-CDK3 (K3/E) = conditions: read-out: IC50 K3/E; in vitro cell-free kinase assay; cited from earlier work
Fms = conditions: read-out: IC50 Fms; in vitro cell-free kinase assay; cited from earlier work
cyclin D1-CDK4 (K4/D1) = conditions: read-out: IC50 K4/D1; in vitro cell-free kinase assay; cited from earlier work
MM.1S cells [9] = test: annexin V-PI apoptosis detection; assay type: cell-based, human; conditions: 50nM, 12 hours
Method in brief: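 MM.1S cells (1 × 10⁶) were exposed to 50 nM test compound or medium for 12–24 h. Cells were stained with annexin V-FITC and PI for 15 min, and annexin V+/PI+ apoptotic cells were counted by flow cytometry.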

C-src = conditions: read-out: IC50 C-src; in vitro cell-free kinase assay; cited from earlier work
[10] = system: p53 knockdown MM.1S cells; test: MTT viability of p53 shRNA knockdown MM.1S; assay type: cell-based, human; conditions: p53 shRNA-transduced MM.1S versus control, MTT 48h
Method in brief: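 MM.1S cells were transduced with lentiviral shTP53 or empty-vector particles in medium with polybrene (8 μg/ml), and medium was refreshed at 24 h. Infection was checked at 72 h by puromycin (2 μg/ml) sensitivity against parental cells, using MTT. Transduced cells were then exposed to test compound and viability was read by MTT, in triplicate cultures.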

MM.1S cells [11] = test: cell cycle analysis by PI flow cytometry; assay type: cell-based, human; conditions: 50nM, 12h
Method in brief: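 MM.1S cells (1 × 10⁶) were cultured in medium or with 50 nM test compound for 12 and 24 h, then washed in ice-cold PBS. They were fixed in 100% ethanol for 1 h at 4°C, treated with RNase for 30 min at 37°C, and stained with propidium iodide. Cell cycle profiles were acquired by flow cytometry and modelled for phase distribution.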

Jak2 = conditions: read-out: IC50 Jak2; in vitro cell-free kinase assay; cited from earlier work
[12] = system: primary tumor cells from MM patients (CD138+); test: MTT viability of primary tumor cells from MM patients; assay type: cell-based, human; conditions: 0-100nM, MTT at 48h
Method in brief: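 Bone marrow mononuclear cells from MM patient aspirates were separated on Ficoll-Hipaque, and plasma cells were purified by anti-CD138 magnetic bead positive selection. Cells were cultured with test compound (0–100 nM) and viability was read by MTT at 48 h (570/630 nm). Values are means ±SD of triplicate cultures.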

cyclin H-CDK7 (K7/H) [13] = test: in vitro cell-free kinase assay, cyclin H-CDK7; assay type: biochemical; conditions: in vitro kinase assays, compared with CDK 1, 2, 3, 4, 5 and 9
cyclin T1-CDK9 (K9/T1) = conditions: read-out: IC50 K9/T1; in vitro cell-free kinase assay; cited from earlier work
MM.1S cells xenograft = test: MM xenograft murine model, anti-MM activity; assay type: in vivo, CB-17 SCID mice; conditions: for maximum TGI (%): day 14 following end of treatment
Method in brief: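 SCID mice were irradiated, then inoculated s.c. in the upper back 24 h later with MM.1S cells (2.5 × 10⁶ in methods; 3 × 10⁶ in 100 uL RPMI in legend). At ~100 mg tumour, mice were randomised to test compound in D5W pH5.2 or D5W vehicle, IV tail vein daily ×5 (n=8, 9, 10). Calipers every other day; volume = ½·L·W². TGI = 100 − T/C%; log10 cell kill from growth delay and doubling time; survival timed from first treatment day.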

[14] = system: miR-21-3p, miR-19a-5p, miR-92a-1-5p in U266 and OPM1 cells; test: TaqMan specific miRNA assays; assay type: cell-based, human; conditions: 50nM for 8h
Method in brief: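 U266, OPM1 and RPMI cells were cultured for 8 h in medium alone or with 50 nM test compound. Total RNA was isolated with a mirVana kit. miR-21-3p, miR-19a-5p and miR-92a-1-5p were quantified with target-specific TaqMan MicroRNA Assays following the manufacturer's protocol.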

MM.1S cells [15] = test: NAD+/NADH quantification assay; assay type: cell-based, human; conditions: 50nM
Method in brief: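 MM.1S cells were cultured with 50 nM test compound and 5 × 10⁵ cells were extracted. For total NAD, extract was incubated with NAD Cycling Mix for 5 min at RT to convert NAD+ to NADH. For NADH, extract was heated at 60°C for 30 min to decompose NAD+. Developer was added for 40 min in the dark and read at 450 nm, in duplicate. Ratio = (NADt − NADH)/NADH.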

MM.1S cells [16] = test: RNA synthesis assay, [5'-3H]uridine incorporation, MM.1S; assay type: cell-based, human
[17] = system: MM cell lines (MM.1S, MM.1R, H929, U266, OPM1, RPMI); test: MTT cell viability assay in MM cell lines; assay type: cell-based; conditions: Homo sapiens
Method in brief: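 MM lines were grown in RPMI-1640 with 10% FBS, 2 mM L-glutamine and pen/strep, then treated with test compound (0–100 nM) for 24 and 48 h. MTT was added for 4 h at 37°C and dissolved in acidified isopropanol. Absorbance was read at 570 nm, corrected at 630 nm, with triplicate cultures.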

COCCN1CCN(Cc2ccc(-c3n[nH]c4c3C(=O)c3c(NC(=O)NN5CCOCC5)cccc3-4)cc2)CC1.Cl.Cl [RGB-286638, 1-(3-{4-[4-(2-Methoxyethyl)-piperazin-1-ylmethyl]-phenyl}-4-oxo-1,4-dihydroindeno[1,2-c]pyrazol-5-yl)-3-morpholin-4-yl-urea dihydrochloride]
IC50 (p35-CDK5 (K5/p35)): 5 nM
p53 sequence specific DNA binding [1]: increased p53 DNA binding
IC50 (cyclin H-CDK7 (K7/H) [2]): 44 nM
effect on p-RNAPII S2/S5 [3]: rapid downregulation
fold less active against CDK 6 (cyclin D3-CDK6 (K6/D3) [4]): 55 fold
IC50 (cyclin B1-CDK1 (K1/B1)): 2 nM
IC50 (TAK1): 5 nM
IC50 (MEK1): 54 nM
IC50 (AMPK): 41 nM
IC50 (cyclin E-CDK2 (K2/E)): 3 nM
IC50 (GSK-3β): 3 nM
IC50 (cyclin D3-CDK6 (K6/D3) [5]): 55 nM
effect on RNA synthesis [6]: significant inhibition
maximum percentage of body weight (BW) loss ([7]; 30mg/kg dosage schedule, day 5): 8.4%
maximum percentage of body weight (BW) loss ([7]; 40 mg/kg dosing, day 15): 9.9%
toxic deaths ([7]; 30 and 40 mg/kg IV daily for 5 days): No toxic deaths
reduction in DNA synthesis (MM.1S cells [8]; 8h): 60%
effect on MM.1S proliferation (MM.1S cells [8]; 24h): complete block
cytotoxicity in healthy donor PBMCs (healthy donor PBMCs): less cytotoxicity
IC50 (cyclin E-CDK3 (K3/E)): 5 nM
IC50 (Fms): 1 nM
IC50 (cyclin D1-CDK4 (K4/D1)): 4 nM
apoptotic MM cells, Annexin/PI staining (MM.1S cells [9]): 25%
IC50 (C-src): 25 nM
cells rescued from RGB-286638-induced cell death by p53 knockdown [10]: 14%
effect on cell cycle (MM.1S cells [11]): G1 and G2/M cell cycle arrest
IC50 (Jak2): 50 nM
cytotoxicity in primary tumor cells from MM patients [12]: comparable cytotoxicity to MM cell lines
fold less active against CDK 7 (cyclin H-CDK7 (K7/H) [13]): 44 fold
IC50 (cyclin T1-CDK9 (K9/T1)): 1 nM
maximum TGI (%) (MM.1S cells xenograft; 30 mg/kg IV daily for 5 days): 85.06%
maximum TGI (%) (MM.1S cells xenograft; 40 mg/kg IV daily for 5 days): 86.34%
log10 cell kill (LCK Td: 4.5 days) (MM.1S cells xenograft; both treated groups (30 mg/kg and 40 mg/kg IV, 5 days)): 1.6
survival, first death (MM.1S cells xenograft; both treated groups (30 and 40 mg/kg), controls day 24): 43 days
miR-21-3p, miR-19a-5p, and miR-92a-1-5p levels [14]: significantly reduced
NADH depletion (MM.1S cells [15]): 50%
NADt depletion (MM.1S cells [15]): 30%
reduction of total level of transcripts (MM.1S cells [16]; BMSCs-stimulated MM.1S cells, 8h): ~ 50%
effect on transcription (MM.1S cells [16]; BMSCs-stimulated MM.1S cells, 24h): blocked transcription
reduction of RNA synthesis (MM.1S cells [16]; MM.1S, 50nM or 100nM, two hours): 50%
EC50 ([17]; 48 h, read-out: EC50, viability by MTT assay): 20 to 70 nM
IC50 ([17]; read-out: IC50, MM cell proliferation): 50 to 100 nM

OC[C@H]1OC(n2cnc3cc(Cl)c(Cl)cc32)[C@H](O)[C@@H]1O (stereo partly drawn) [DRB, 5,6-Dichloro-1—D-ribofuranosylbenzimidazole, reference compound]
effect on RNA synthesis (MM.1S cells [16]; MM.1S, 2h, Suppl. Fig. S3): significantly inhibited RNA synthesis
